Experimental data published in ChEMBL document CHEMBL2346607, “Borrelidin analogues with antimalarial activity: design, synthesis and biological evaluation against Plasmodium falciparum parasites” (Bioorg Med Chem Lett, 2013).
≈ marks a conversion by molar mass, not a printed value.

Assays:
[1] = Cytotoxicity against human […] cells after 7 days by MTT assay; format: cell-based; settings: 168 h
Outline: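 Cytotoxicity was tested on MRC-5, a human diploid embryonic cell line. The value is reported as an IC50 in ng/mL.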

Plasmodium falciparum [2] = assay: Antimalarial activity against Plasmodium falciparum FCR-3 infected in human erythrocytes after 72 hrs by lactate dehydrogenase assay; format: functional, cell-based; settings: FCR-3/Gambia
Outline: (§1)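 In vitro assay against the P. falciparum strains K1 (drug-resistant) and FCR3 (drug-sensitive). The value is reported as an IC50 in ng/mL.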

[3] = Selectivity index, ratio of IC50 for human […] cells to IC50 for Plasmodium falciparum K1; format: toxicity, cell-based; settings: MCR5 cells (cytotoxicity) versus Plasmodium falciparum K1, read-out: Ratio IC50
Outline: (§2)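 SI is the MRC-5 cytotoxicity IC50 (ng/mL) divided by the antimalarial IC50 (ng/mL) against the FCR3 or K1 strain. Both IC50s come from the same in vitro test series.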

[4] = Selectivity index, ratio of IC50 for human […] cells to IC50 for Plasmodium falciparum FCR-3; format: toxicity, cell-based; settings: […] cells (cytotoxicity) versus Plasmodium falciparum FCR-3, read-out: Ratio IC50; outline: as §2
Plasmodium falciparum [5] = assay: Antimalarial activity against Plasmodium falciparum K1 infected in human erythrocytes after 72 hrs by lactate dehydrogenase assay; format: functional, organism-based; settings: K1, 72 h; outline: as §1

Structure (SMILES) | IC50 [1] [µg/mL] | IC50 (Plasmodium falciparum [2]) [ng/mL] | selectivity ratio [3] | selectivity ratio [4] | IC50 (Plasmodium falciparum [5]) [ng/mL]
C[C@@H]1C[C@H](C)C[C@H](C)[C@@H](O)CC(=O)O[C@H]([C@@H]2CCC[C@H]2C(=O)OCc2cn(C34CC5CC(CC(C5)C3)C4)nn2)C/C=C/C=C(/C#N)[C@H](O)[C@@H](C)C1 | 2.7 (≈ 3.83 µM) | 168 (≈ 0.238 µM) | 39 | 16 | 70 (≈ 0.0993 µM)
C[C@@H]1C[C@H](C)C[C@H](C)[C@@H](O)CC(=O)O[C@H]([C@@H]2CCC[C@H]2C(=O)Sc2ccccc2)C/C=C/C=C(/C#N)[C@H](O)[C@@H](C)C1 | 0.98 (≈ 1.68 µM) | 160 (≈ 0.275 µM) | 9 | 6 | 107 (≈ 0.184 µM)
C[C@@H]1C[C@H](C)C[C@H](C)[C@@H](O)CC(=O)O[C@H]([C@@H]2CCC[C@H]2C(=O)OCc2cn(CSc3ccccc3)nn2)C/C=C/C=C(/C#N)[C@H](O)[C@@H](C)C1 | 16.8 (≈ 24.2 µM) | 0.85 (≈ 0.00123 µM) | 542000 | 19800 | 0.031 (≈ 4.47e-05 µM)
C[C@@H]1C[C@H](C)C[C@H](C)[C@@H](O)CC(=O)O[C@H]([C@@H]2CCC[C@H]2C(=O)OCc2cn(-c3ccc(C(=O)O)cc3)nn2)C/C=C/C=C(/C#N)[C@H](O)[C@@H](C)C1 | 10.1 (≈ 14.6 µM) | 48.5 (≈ 0.0702 µM) | 267 | 209 | 37.8 (≈ 0.0547 µM)
C[C@@H]1C[C@H](C)C[C@H](C)[C@@H](O)CC(=O)O[C@H]([C@@H]2CCC[C@H]2C(=O)OCc2cn(-c3cccnc3)nn2)C/C=C/C=C(/C#N)[C@H](O)[C@@H](C)C1 | 0.41 (≈ 0.633 µM) | 4.8 (≈ 0.00741 µM) | 143 | 86 | 2.9 (≈ 0.00448 µM)
C[C@@H]1C[C@H](C)C[C@H](C)[C@@H](O)CC(=O)O[C@H]([C@@H]2CCC[C@H]2C(=O)OCc2cn(-c3cnc4ccccc4c3)nn2)C/C=C/C=C(/C#N)[C@H](O)[C@@H](C)C1 | 1.05 (≈ 1.5 µM) | 0.079 (≈ 0.000113 µM) | 15600 | 13400 | 0.067 (≈ 9.6e-05 µM)
C#CCOC(=O)[C@@H]1CCC[C@H]1[C@@H]1C/C=C/C=C(/C#N)[C@H](O)[C@@H](C)C[C@H](C)C[C@H](C)C[C@H](C)[C@@H](O)CC(=O)O1 | 1.2 (≈ 2.27 µM) | 5 (≈ 0.00948 µM) | 462 | 240 | 2.6 (≈ 0.00493 µM)
C[C@@H]1C[C@H](C)C[C@H](C)[C@@H](O)CC(=O)O[C@H]([C@@H]2CCC[C@H]2C(=O)OCCN(C)C)C/C=C/C=C(/C#N)[C@H](O)[C@@H](C)C1 | 0.18 (≈ 0.321 µM) | 0.24 (≈ 0.000428 µM) | 581 | 750 | 0.31 (≈ 0.000553 µM)
C[C@@H]1C[C@H](C)C[C@H](C)[C@@H](O)CC(=O)O[C@H]([C@@H]2CCC[C@H]2C(=O)OCCN2CCOCC2)C/C=C/C=C(/C#N)[C@H](O)[C@@H](C)C1 | 0.26 (≈ 0.431 µM) | 0.43 (≈ 0.000713 µM) | 419 | 604 | 0.62 (≈ 0.00103 µM)
C[C@@H]1C[C@H](C)C[C@H](C)[C@@H](O)CC(=O)O[C@H]([C@@H]2CCC[C@H]2C(=O)NCC(=O)O)C/C=C/C=C(/C#N)[C@H](O)[C@@H](C)C1 | 58.9 (≈ 108 µM) | 31 (≈ 0.0567 µM) | 2850 | 1900 | 21 (≈ 0.0384 µM)
C[C@@H]1C[C@H](C)C[C@H](C)[C@@H](O)CC(=O)O[C@H]([C@@H]2CCC[C@H]2C(=O)N[C@@H](C)C(=O)O)C/C=C/C=C(/C#N)[C@H](O)[C@@H](C)C1 |  | 13 (≈ 0.0232 µM) |  | 4190 | 
C[C@@H]1C[C@H](C)C[C@H](C)[C@@H](O)CC(=O)O[C@H]([C@@H]2CCC[C@H]2C(=O)N[C@@H](CO)C(=O)O)C/C=C/C=C(/C#N)[C@H](O)[C@@H](C)C1 | > 1000 | 200 (≈ 0.347 µM) | > 714 | > 500 | 140 (≈ 0.243 µM)
C[C@@H]1C[C@H](C)C[C@H](C)[C@@H](O)CC(=O)O[C@H]([C@@H]2CCC[C@H]2C(=O)N[C@@H](CC(N)=O)C(=O)O)C/C=C/C=C(/C#N)[C@H](O)[C@@H](C)C1 | > 1000 | 810 (≈ 1.34 µM) | > 172 | > 124 | 580 (≈ 0.961 µM)
CC[C@H](C)[C@H](NC(=O)[C@@H]1CCC[C@H]1[C@@H]1C/C=C/C=C(/C#N)[C@H](O)[C@@H](C)C[C@H](C)C[C@H](C)C[C@H](C)[C@@H](O)CC(=O)O1)C(=O)O | 64 (≈ 106 µM) | 12 (≈ 0.0199 µM) | 3200 | 5330 | 18 (≈ 0.0299 µM)
C[C@@H]1C[C@H](C)C[C@H](C)[C@@H](O)CC(=O)O[C@H]([C@@H]2CCC[C@H]2C(=O)N[C@@H](Cc2ccc(O)cc2)C(=O)O)C/C=C/C=C(/C#N)[C@H](O)[C@@H](C)C1 | 33.4 (≈ 51.2 µM) | 170 (≈ 0.26 µM) | 206 | 197 | 163 (≈ 0.25 µM)
CCSC(=O)[C@@H]1CCC[C@H]1[C@@H]1C/C=C/C=C(/C#N)[C@H](O)[C@@H](C)C[C@H](C)C[C@H](C)C[C@H](C)[C@@H](O)CC(=O)O1 | 12.7 (≈ 23.8 µM) | 10 (≈ 0.0187 µM) | 1570 | 1340 | 8 (≈ 0.015 µM)
CCCSC(=O)[C@@H]1CCC[C@H]1[C@@H]1C/C=C/C=C(/C#N)[C@H](O)[C@@H](C)C[C@H](C)C[C@H](C)C[C@H](C)[C@@H](O)CC(=O)O1 | 3.4 (≈ 6.21 µM) | 280 (≈ 0.511 µM) | 20 | 12 | 167 (≈ 0.305 µM)
CC(C)SC(=O)[C@@H]1CCC[C@H]1[C@@H]1C/C=C/C=C(/C#N)[C@H](O)[C@@H](C)C[C@H](C)C[C@H](C)C[C@H](C)[C@@H](O)CC(=O)O1 | 10.2 (≈ 18.6 µM) | 72 (≈ 0.131 µM) | 172 | 142 | 59 (≈ 0.108 µM)
CCCCSC(=O)[C@@H]1CCC[C@H]1[C@@H]1C/C=C/C=C(/C#N)[C@H](O)[C@@H](C)C[C@H](C)C[C@H](C)C[C@H](C)[C@@H](O)CC(=O)O1 | 2 (≈ 3.56 µM) | 170 (≈ 0.303 µM) | 12 | 12 | 163 (≈ 0.29 µM)
CC(=O)O[C@H]1CC(=O)O[C@H]([C@@H]2CCC[C@H]2C(=O)O)C/C=C/C=C(/C#N)[C@H](OC(C)=O)[C@@H](C)C[C@H](C)C[C@H](C)C[C@@H]1C | 55.7 (≈ 97.1 µM) | 120 (≈ 0.209 µM) | 522 | 464 | 107 (≈ 0.186 µM)
COC(=O)[C@@H]1CCC[C@H]1[C@@H]1C/C=C/C=C(/C#N)[C@H](O)[C@@H](C)C[C@H](C)C[C@H](C)C[C@H](C)[C@@H](O)CC(=O)O1 | 14.6 (≈ 29 µM) | 10 (≈ 0.0199 µM) | 1460 | 1460 | 10 (≈ 0.0199 µM)
C[C@@H]1C[C@H](C)C[C@H](C)[C@@H](O)CC(=O)O[C@H]([C@@H]2CCC[C@H]2C(=O)O)CCCCC(C#N)[C@H](O)[C@@H](C)C1 (stereo not given in full) |  | 130 (≈ 0.263 µM) | 102 | 102 | 130 (≈ 0.263 µM)
CCOC(=O)[C@@H]1CCC[C@H]1[C@@H]1C/C=C/C=C(/C#N)[C@H](O)[C@@H](C)C[C@H](C)C[C@H](C)C[C@H](C)[C@@H](O)CC(=O)O1 | 21.9 (≈ 42.3 µM) | 23.3 (≈ 0.045 µM) | 323 | 939 | 67.8 (≈ 0.131 µM)
CCCOC(=O)[C@@H]1CCC[C@H]1[C@@H]1C/C=C/C=C(/C#N)[C@H](O)[C@@H](C)C[C@H](C)C[C@H](C)C[C@H](C)[C@@H](O)CC(=O)O1 | 18.2 (≈ 34.2 µM) | 78.8 (≈ 0.148 µM) | 202 | 232 | 90.4 (≈ 0.17 µM)
C[C@@H]1C[C@H](C)C[C@H](C)[C@@H](O)CC(=O)O[C@H]([C@@H]2CCC[C@H]2C(=O)OCc2ccccc2)C/C=C/C=C(/C#N)[C@H](O)[C@@H](C)C1 | 4.05 (≈ 6.99 µM) | 20.5 (≈ 0.0354 µM) | 165 | 198 | 24.6 (≈ 0.0424 µM)
C=CCOC(=O)[C@@H]1CCC[C@H]1[C@@H]1C/C=C/C=C(/C#N)[C@H](O)[C@@H](C)C[C@H](C)C[C@H](C)C[C@H](C)[C@@H](O)CC(=O)O1 | 4.63 (≈ 8.74 µM) | 39.2 (≈ 0.074 µM) | 59.6 | 118 | 77.7 (≈ 0.147 µM)
C[C@@H]1CC[C@H]2[C@@H](C)C(=O)O[C@@H]3O[C@@]4(C)CC[C@@H]1[C@]32OO4 [ARTEMISININ] | 45.2 (≈ 160 µM) |  | 7530 | 7530 | 
C[C@@H]1C[C@H](C)C[C@H](C)[C@@H](O)CC(=O)O[C@H]([C@@H]2CCC[C@H]2C(=O)O)C/C=C/C=C(/C#N)[C@H](O)[C@@H](C)C1 [BORRELIDIN] | 0.201 (≈ 0.41 µM) | 0.88 (≈ 0.0018 µM) | 216 | 228 | 0.93 (≈ 0.0019 µM)
CCN(CC)CCCC(C)Nc1ccnc2cc(Cl)ccc12 (stereo not given) [CHLOROQUINE] | 18.6 (≈ 58.1 µM) |  |  |  | 
